Values after ≈ are worked out from the molar mass of the structure shown.
Key:
[1] = Steady-state fluorescence with pyrene probe; type: physicochemical; conditions: 298.15 K; for cmc: Fluorescence (pyrene I1/I3), water; for N agg (aggregation number): ST = 2.5 cmc, fluorescence quenching with CPC
How it was run: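 Pyrene (1 μM) served as probe at 298.15 K. Excitation was 335 nm, emission 355–650 nm, slits 2.5 nm, 700 V, 240 nm min−1, in a 1 cm quartz cuvette. cmc came from a Boltzmann fit of I1/I3 (373/384 nm). For Nagg, test compound at 2.5 cmc was quenched with cetylpyridinium chloride at 0.2–1.0 × 10−4 mol dm−3, and Nagg was derived from linear ln(I0/I) versus [Q].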

[2] = test system: human lung cancer cell line A549; assay: Cell toxicity assay, MTT; type: cell-based
[3] = test system: human hepatocellular carcinoma cell line HepG2; assay: Cell toxicity assay, MTT; type: cell-based
[4] = test system: Escherichia coli ATCC25922; assay: Antibacterial activity, broth dilution MIC; type: cell-based
[5] = Octanol–water partition coefficient, shake-flask method; type: physicochemical
How it was run: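 Shake-flask partitioning was run at 25 and 37 °C in water, SGF (pH 1.2), SIF (pH 6.8) or SBF (pH 7.4). Fluids were prepared per USP without enzyme and pre-saturated with n-octanol (24 h shaking, 24 h separation). Test compound in buffer-saturated octanol (5 mL) was shaken 24 h with 5 mL octanol-saturated buffer, then centrifuged 10 min. The octanol phase was read by UV at 200 nm, and log Ko/w = log Co/(C−Co).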

[6] = Density measurement, apparent molar volume at infinite dilution in water; type: physicochemical; conditions: aqueous solution
How it was run: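 Solution density was measured with a vibrating-tube densitometer calibrated with dry air and double-distilled water, with Peltier temperature control at ±0.01 K and density uncertainty 2.0 × 10−4 g cm−3. Apparent molar volumes were computed versus molality. Infinite-dilution values came from the Redlich–Mayer equation with empirical parameters Sv and Bv.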

[7] = test system: Staphylococcus aureus ATCC29213; assay: Antibacterial activity, broth dilution MIC; type: cell-based; conditions: S. aureus, n = 3
[8] = Conductivity in low concentration region; type: physicochemical; conditions: in water
How it was run: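 Conductivity of aqueous test compound solutions was measured at each temperature in double-distilled deionized water (0.8 − 1.0 × 10−4 S m−1 at 298.15 K). The digital meter and electrode were calibrated with standard KCl, and the thermostat held ±0.02 K; relative standard uncertainty was ±3%.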

[9] = Thermal stability by TG/DTG; type: physicochemical; conditions: first decomposition process, 10 K min^−1, argon
How it was run: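 Simultaneous thermal analysis ran from 30–500 °C at 10 K min−1 on 3–5 mg sample in an Al2O3 crucible, with α-Al2O3 as reference. Argon served as protective gas at 20 mL min−1 and as purge gas at 60 mL min−1.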

[10] = test system: Cutibacterium acnes ATCC6919; assay: Antibacterial activity, broth dilution MIC; type: cell-based
[11] = Aggregation in water by electrical conductivity; type: physicochemical; conditions: for cmc: conductivity, water; for ionization degree α: micelle (cmc); for ΔG^0m / ΔH^0m / ΔS^0m / −TΔS^0m: micellization (cmc)
How it was run: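 Conductivity of aqueous test compound solutions was measured with a digital conductivity meter and electrode, calibrated against standard KCl, with a thermostat holding ±0.02 K and ±3% relative uncertainty. cmc and cac were taken from the break points, found by fitting the Aguiar equation. α came from the ratio of post- to pre-transition slopes (A2/A1), and micellization thermodynamic functions from the mass action model.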

[12] = test system: Candida albicans ATCC10231; assay: Antimicrobial activity, broth dilution MIC; type: cell-based
[13] = pH = 7.0 (ultrapure water), 25 °C
[14] = pH = 7.0 (ultrapure water), 37 °C

CCCCCCC(=O)O.O=C1CCC[C@@H]2[C@H]3CCCN4CCC[C@@H](CN12)[C@@H]34 [[Mat][C7]]
cmc [1]: 0.00554 mol/kg
N agg (aggregation number) [1]: 25
IC50 ([2]; A549, MTT, 24 h, n = 3): 14 mM
IC50 ([3]; HepG2, MTT, 24 h, n = 3): 4.47 mM
MIC ([4]; E. coli, n = 3): 33.0 mM
Log K o/w ([5]; pH = 1.2 (SGF), 25 °C): −0.36
Log K o/w ([5]; pH = 1.2 (SGF), 37 °C): 0.07
Log K o/w ([5]; pH = 6.8 (SIF), 25 °C): 0.01
Log K o/w ([5]; pH = 6.8 (SIF), 37 °C): 0.25
Log K o/w [5, 13]: 0.42
Log K o/w [5, 14]: 0.69
Log K o/w ([5]; pH = 7.4 (SBF), 25 °C): 0.83
Log K o/w ([5]; pH = 7.4 (SBF), 37 °C): 1.01
Apparent molar volume at infinite dilution V^0 2,φ ([6]; 293.15 K): 321.56 ± 0.09 cm^3 mol^−1
Apparent molar volume at infinite dilution V^0 2,φ ([6]; 298.15 K): 323.31 ± 0.11 cm^3 mol^−1
Apparent molar volume at infinite dilution V^0 2,φ ([6]; 303.15 K): 324.72 ± 0.10 cm^3 mol^−1
Apparent molar volume at infinite dilution V^0 2,φ ([6]; 308.15 K): 326.82 ± 0.20 cm^3 mol^−1
MIC [7]: 132.1 mM
Association constant KA ([8]; 298.15 K): 6.11 ± 0.61 dm^3 mol^−1
Limiting molar conductivity Λ0 ([8]; 298.15 K): 47.78 ± 0.03 S cm^2 mol^−1
Association constant KA ([8]; 303.15 K): 3.91 ± 0.48 dm^3 mol^−1
Limiting molar conductivity Λ0 ([8]; 303.15 K): 52.96 ± 0.03 S cm^2 mol^−1
Association constant KA ([8]; 308.15 K): 1.53 ± 0.37 dm^3 mol^−1
Limiting molar conductivity Λ0 ([8]; 308.15 K): 59.37 ± 0.03 S cm^2 mol^−1
T onset (onset decomposition temperature) [9]: 185.5 °C
MIC ([10]; C. acnes, n = 3): 66.0 mM
cmc ([11]; 293.15 K): 0.00511 mol/kg
cmc ([11]; 298.15 K): 0.00524 mol/kg
cmc ([11]; 303.15 K): 0.00536 mol/kg
cmc ([11]; 308.15 K): 0.00549 mol/kg
cmc ([11]; 313.15 K): 0.00558 mol/kg
ionization degree α ([11]; 293.15 K): 0.8986
ionization degree α ([11]; 298.15 K): 0.8976
ionization degree α ([11]; 303.15 K): 0.8989
ionization degree α ([11]; 308.15 K): 0.8927
ionization degree α ([11]; 313.15 K): 0.8987
ΔG^0m ([11]; 293.15 K): -5.961 kcal/mol
ΔH^0m ([11]; 293.15 K): -0.956 kcal/mol
ΔS^0m ([11]; 293.15 K): 71.43 J mol^−1 K^−1
−TΔS^0m ([11]; 293.15 K): -5.005 kcal/mol
ΔG^0m ([11]; 298.15 K): -6.054 kcal/mol
ΔH^0m ([11]; 298.15 K): -0.92 kcal/mol
ΔS^0m ([11]; 298.15 K): 72.03 J mol^−1 K^−1
−TΔS^0m ([11]; 298.15 K): -5.134 kcal/mol
ΔG^0m ([11]; 303.15 K): -6.133 kcal/mol
ΔH^0m ([11]; 303.15 K): -0.88 kcal/mol
ΔS^0m ([11]; 303.15 K): 72.51 J mol^−1 K^−1
−TΔS^0m ([11]; 303.15 K): -5.253 kcal/mol
ΔG^0m ([11]; 308.15 K): -6.252 kcal/mol
ΔH^0m ([11]; 308.15 K): -0.839 kcal/mol
ΔS^0m ([11]; 308.15 K): 73.51 J mol^−1 K^−1
−TΔS^0m ([11]; 308.15 K): -5.413 kcal/mol
ΔG^0m ([11]; 313.15 K): -6.31 kcal/mol
ΔH^0m ([11]; 313.15 K): -0.786 kcal/mol
ΔS^0m ([11]; 313.15 K): 73.80 J mol^−1 K^−1
−TΔS^0m ([11]; 313.15 K): -5.523 kcal/mol
MIC ([12]; C. albicans, n = 3): 66.0 mM

CCCCCCCCCCC(=O)O.O=C1CCC[C@@H]2[C@H]3CCCN4CCC[C@@H](CN12)[C@@H]34 [[Mat][C11]]
cmc [1]: 0.00384 mol/kg
N agg (aggregation number) [1]: 77
IC50 ([2]; A549, MTT, 24 h, n = 3): 0.71 mM
IC50 ([3]; HepG2, MTT, 24 h, n = 3): 0.45 mM
MIC ([4]; E. coli, n = 3): 28.8 mM
Log K o/w ([5]; pH = 1.2 (SGF), 25 °C): −0.32
Log K o/w ([5]; pH = 1.2 (SGF), 37 °C): 0.26
Log K o/w ([5]; pH = 6.8 (SIF), 25 °C): 0.04
Log K o/w ([5]; pH = 6.8 (SIF), 37 °C): 0.35
Log K o/w [5, 13]: 0.77
Log K o/w [5, 14]: 0.91
Log K o/w ([5]; pH = 7.4 (SBF), 25 °C): 1.20
Log K o/w ([5]; pH = 7.4 (SBF), 37 °C): 1.27
Apparent molar volume at infinite dilution V^0 2,φ ([6]; 293.15 K): 386.51 ± 0.35 cm^3 mol^−1
Apparent molar volume at infinite dilution V^0 2,φ ([6]; 298.15 K): 389.66 ± 0.38 cm^3 mol^−1
Apparent molar volume at infinite dilution V^0 2,φ ([6]; 303.15 K): 392.77 ± 0.34 cm^3 mol^−1
Apparent molar volume at infinite dilution V^0 2,φ ([6]; 308.15 K): 396.26 ± 0.38 cm^3 mol^−1
MIC [7]: 0.9 mM
Association constant KA ([8]; 298.15 K): 19.06 ± 1.31 dm^3 mol^−1
Limiting molar conductivity Λ0 ([8]; 298.15 K): 44.67 ± 0.06 S cm^2 mol^−1
Association constant KA ([8]; 303.15 K): 7.36 ± 1.09 dm^3 mol^−1
Limiting molar conductivity Λ0 ([8]; 303.15 K): 49.46 ± 0.06 S cm^2 mol^−1
Association constant KA ([8]; 308.15 K): 2.04 ± 1.14 dm^3 mol^−1
Limiting molar conductivity Λ0 ([8]; 308.15 K): 55.26 ± 0.07 S cm^2 mol^−1
T onset (onset decomposition temperature) [9]: 199.4 °C
MIC ([10]; C. acnes, n = 3): 0.46 mM
cmc ([11]; 293.15 K): 0.00385 mol/kg
cmc ([11]; 298.15 K): 0.00395 mol/kg
cmc ([11]; 303.15 K): 0.00402 mol/kg
cmc ([11]; 308.15 K): 0.00407 mol/kg
cmc ([11]; 313.15 K): 0.00411 mol/kg
ionization degree α ([11]; 293.15 K): 0.8532
ionization degree α ([11]; 298.15 K): 0.8429
ionization degree α ([11]; 303.15 K): 0.8267
ionization degree α ([11]; 308.15 K): 0.8151
ionization degree α ([11]; 313.15 K): 0.7968
ΔG^0m ([11]; 293.15 K): -6.398 kcal/mol
ΔH^0m ([11]; 293.15 K): -1.04 kcal/mol
ΔS^0m ([11]; 293.15 K): 76.44 J mol^−1 K^−1
−TΔS^0m ([11]; 293.15 K): -5.356 kcal/mol
ΔG^0m ([11]; 298.15 K): -6.546 kcal/mol
ΔH^0m ([11]; 298.15 K): -0.872 kcal/mol
ΔS^0m ([11]; 298.15 K): 79.65 J mol^−1 K^−1
−TΔS^0m ([11]; 298.15 K): -5.676 kcal/mol
ΔG^0m ([11]; 303.15 K): -6.738 kcal/mol
ΔH^0m ([11]; 303.15 K): -0.688 kcal/mol
ΔS^0m ([11]; 303.15 K): 83.51 J mol^−1 K^−1
−TΔS^0m ([11]; 303.15 K): -6.052 kcal/mol
ΔG^0m ([11]; 308.15 K): -6.907 kcal/mol
ΔH^0m ([11]; 308.15 K): -0.483 kcal/mol
ΔS^0m ([11]; 308.15 K): 87.26 J mol^−1 K^−1
−TΔS^0m ([11]; 308.15 K): -6.427 kcal/mol
ΔG^0m ([11]; 313.15 K): -7.122 kcal/mol
ΔH^0m ([11]; 313.15 K): -0.258 kcal/mol
ΔS^0m ([11]; 313.15 K): 91.70 J mol^−1 K^−1
−TΔS^0m ([11]; 313.15 K): -6.864 kcal/mol
MIC ([12]; C. albicans, n = 3): 0.46 mM

O=C1CCC[C@@H]2[C@H]3CCCN4CCC[C@@H](CN12)[C@@H]34 [Matrine, reference compound]
IC50 ([2]; Homo sapiens, A549, 24 h): 11.8 mM
IC50 ([3]; Homo sapiens, HepG2, 24 h): 4.27 mM
MIC ([4]; Escherichia coli, ATCC25922): 50.3 mM (≈ 12.5 mg/mL)
MIC ([10]; Cutibacterium acnes, ATCC6919): 50.3 mM (≈ 12.5 mg/mL)
MIC ([12]; Candida albicans, ATCC10231): 25.2 mM (≈ 6.26 mg/mL)

Source: PMC12279052 (RSC Advances, 2025)
